Reference: ChEMBL document CHEMBL4190386, “Discovery of 6-(pyrimidin-5-ylmethyl)quinoline-8-carboxamide negative allosteric modulators of metabotropic glutamate receptor subtype 5” (Bioorg Med Chem Lett, 2018)
Active and inactive are the calls of the source. The rule behind the calls is not given here.

What was measured:
[1] = target: Metabotropic glutamate receptor 5 (Rattus norvegicus, UniProt P31424); assay: Negative allosteric modulator activity at rat mGlu5 receptor expressed in HEK293A cells assessed as inhibition of EC80 glutamate-induced Ca2+ mobilization by Fluo-4 AM dye based fluorescence assay; assay type: functional, cell-based
Metabotropic glutamate receptor 5, sequence (P31424 whole entry): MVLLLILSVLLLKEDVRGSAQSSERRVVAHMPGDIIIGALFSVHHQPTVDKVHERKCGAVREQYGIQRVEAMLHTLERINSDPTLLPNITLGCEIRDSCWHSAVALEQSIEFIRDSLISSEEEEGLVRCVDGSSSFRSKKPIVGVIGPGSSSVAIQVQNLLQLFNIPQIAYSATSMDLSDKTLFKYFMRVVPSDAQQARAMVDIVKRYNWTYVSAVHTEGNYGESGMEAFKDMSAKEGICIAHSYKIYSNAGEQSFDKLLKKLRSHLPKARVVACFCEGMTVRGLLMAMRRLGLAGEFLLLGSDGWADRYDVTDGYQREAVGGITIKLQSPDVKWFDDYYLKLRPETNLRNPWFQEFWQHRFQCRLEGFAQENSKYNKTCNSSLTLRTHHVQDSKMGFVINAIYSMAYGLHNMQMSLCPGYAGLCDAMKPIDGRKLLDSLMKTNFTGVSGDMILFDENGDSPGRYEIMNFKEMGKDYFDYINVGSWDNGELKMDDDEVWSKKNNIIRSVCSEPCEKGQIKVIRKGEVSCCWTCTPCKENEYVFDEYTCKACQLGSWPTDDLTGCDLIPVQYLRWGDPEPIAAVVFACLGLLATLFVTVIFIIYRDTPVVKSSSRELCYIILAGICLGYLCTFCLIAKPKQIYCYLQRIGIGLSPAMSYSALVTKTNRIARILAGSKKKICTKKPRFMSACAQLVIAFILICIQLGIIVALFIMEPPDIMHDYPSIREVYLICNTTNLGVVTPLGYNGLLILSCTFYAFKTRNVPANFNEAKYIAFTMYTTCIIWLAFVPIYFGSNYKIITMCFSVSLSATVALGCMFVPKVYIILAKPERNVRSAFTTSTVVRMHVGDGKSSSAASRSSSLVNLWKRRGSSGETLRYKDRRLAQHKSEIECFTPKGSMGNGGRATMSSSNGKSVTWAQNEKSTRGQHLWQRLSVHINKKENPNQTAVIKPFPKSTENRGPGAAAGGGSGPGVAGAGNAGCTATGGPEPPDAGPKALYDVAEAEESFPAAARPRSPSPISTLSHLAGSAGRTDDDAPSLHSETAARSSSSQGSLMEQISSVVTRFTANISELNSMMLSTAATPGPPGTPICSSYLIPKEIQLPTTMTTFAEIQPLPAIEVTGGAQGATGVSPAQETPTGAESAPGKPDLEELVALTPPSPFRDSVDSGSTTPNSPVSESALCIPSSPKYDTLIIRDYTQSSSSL

[2] = target: Metabotropic glutamate receptor 5 (Rattus norvegicus) (UniProt P31424); assay: Negative allosteric modulator activity at rat mGlu5 receptor expressed in HEK293A cells assessed as EC80 glutamate-induced maximum Ca2+ mobilization response at 30 uM relative to 100 uM glutamate by Fluo-4 AM dye based fluorescence assay; assay type: functional, cell-based
Metabotropic glutamate receptor 5 (Rattus norvegicus), sequence (P31424 21-1203 limits assumed): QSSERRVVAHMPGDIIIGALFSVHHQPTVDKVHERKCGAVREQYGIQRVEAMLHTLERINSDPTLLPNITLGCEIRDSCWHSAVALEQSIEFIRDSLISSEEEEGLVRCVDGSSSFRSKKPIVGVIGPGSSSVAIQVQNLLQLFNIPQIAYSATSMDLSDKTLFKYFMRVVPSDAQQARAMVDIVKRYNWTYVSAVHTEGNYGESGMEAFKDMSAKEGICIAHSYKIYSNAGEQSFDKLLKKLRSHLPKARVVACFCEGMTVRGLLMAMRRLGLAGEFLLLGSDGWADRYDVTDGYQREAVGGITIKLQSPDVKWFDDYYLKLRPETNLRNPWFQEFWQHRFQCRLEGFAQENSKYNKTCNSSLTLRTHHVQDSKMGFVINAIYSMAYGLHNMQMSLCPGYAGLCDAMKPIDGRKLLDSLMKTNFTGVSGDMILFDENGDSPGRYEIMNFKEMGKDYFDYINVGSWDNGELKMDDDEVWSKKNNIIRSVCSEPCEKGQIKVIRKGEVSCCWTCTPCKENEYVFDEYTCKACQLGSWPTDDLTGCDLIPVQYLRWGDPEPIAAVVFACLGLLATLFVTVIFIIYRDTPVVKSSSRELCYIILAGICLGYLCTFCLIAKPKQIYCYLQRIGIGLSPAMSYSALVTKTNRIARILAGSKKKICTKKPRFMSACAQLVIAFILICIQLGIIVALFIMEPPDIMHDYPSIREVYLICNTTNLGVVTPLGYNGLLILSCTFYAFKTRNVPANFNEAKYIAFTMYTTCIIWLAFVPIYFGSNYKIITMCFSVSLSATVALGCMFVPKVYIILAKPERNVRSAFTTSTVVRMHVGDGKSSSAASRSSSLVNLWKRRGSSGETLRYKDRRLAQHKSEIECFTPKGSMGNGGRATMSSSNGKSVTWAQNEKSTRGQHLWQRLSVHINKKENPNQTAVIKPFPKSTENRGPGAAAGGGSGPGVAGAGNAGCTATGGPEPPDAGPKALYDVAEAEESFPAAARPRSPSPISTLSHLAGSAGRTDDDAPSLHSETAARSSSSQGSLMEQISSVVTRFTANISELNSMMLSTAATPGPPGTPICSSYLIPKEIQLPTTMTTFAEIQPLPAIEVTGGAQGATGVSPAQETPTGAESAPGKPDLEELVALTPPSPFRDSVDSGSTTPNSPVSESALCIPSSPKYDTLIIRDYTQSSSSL

[3] = Metabolic stability in rat hepatic S9 fraction assessed as NADPH dependent metabolism incubated for 60 mins by LC/MS analysis; assay type: ADME, subcellular, Liver; settings: read-out: Drug metabolism
[4] = Metabolic stability in human hepatic S9 fraction assessed as NADPH dependent metabolism incubated for 60 mins by LC/MS analysis; assay type: ADME, subcellular, Liver; settings: read-out: Drug metabolism
in vitro [5] = settings: human, plasma
in vitro [6] = settings: rat, plasma
[7] = target: Metabotropic glutamate receptor 7 (Rattus norvegicus) (UniProt P35400); assay: Negative allosteric modulation of rat mGlu7 receptor expressed in HEK cells harboring GIRK assessed as reduction in L-AP4-induced thallium flux at 10 uM preincubated for 5 mins followed by glutamate addition measured after 2 mins by BTC-AM-dye based fluorescence assay; assay type: functional, cell-based
[8] = target: Metabotropic glutamate receptor 4 (Rattus norvegicus) (UniProt P31423); assay: Negative allosteric modulation of rat mGlu4 receptor expressed in HEK cells harboring GIRK assessed as reduction in glutamate-induced thallium flux at 10 uM preincubated for 5 mins followed by glutamate addition measured after 2 mins by BTC-AM-dye based fluorescence assay; assay type: functional, cell-based
Metabotropic glutamate receptor 4 (Rattus norvegicus), sequence (P31423 whole entry): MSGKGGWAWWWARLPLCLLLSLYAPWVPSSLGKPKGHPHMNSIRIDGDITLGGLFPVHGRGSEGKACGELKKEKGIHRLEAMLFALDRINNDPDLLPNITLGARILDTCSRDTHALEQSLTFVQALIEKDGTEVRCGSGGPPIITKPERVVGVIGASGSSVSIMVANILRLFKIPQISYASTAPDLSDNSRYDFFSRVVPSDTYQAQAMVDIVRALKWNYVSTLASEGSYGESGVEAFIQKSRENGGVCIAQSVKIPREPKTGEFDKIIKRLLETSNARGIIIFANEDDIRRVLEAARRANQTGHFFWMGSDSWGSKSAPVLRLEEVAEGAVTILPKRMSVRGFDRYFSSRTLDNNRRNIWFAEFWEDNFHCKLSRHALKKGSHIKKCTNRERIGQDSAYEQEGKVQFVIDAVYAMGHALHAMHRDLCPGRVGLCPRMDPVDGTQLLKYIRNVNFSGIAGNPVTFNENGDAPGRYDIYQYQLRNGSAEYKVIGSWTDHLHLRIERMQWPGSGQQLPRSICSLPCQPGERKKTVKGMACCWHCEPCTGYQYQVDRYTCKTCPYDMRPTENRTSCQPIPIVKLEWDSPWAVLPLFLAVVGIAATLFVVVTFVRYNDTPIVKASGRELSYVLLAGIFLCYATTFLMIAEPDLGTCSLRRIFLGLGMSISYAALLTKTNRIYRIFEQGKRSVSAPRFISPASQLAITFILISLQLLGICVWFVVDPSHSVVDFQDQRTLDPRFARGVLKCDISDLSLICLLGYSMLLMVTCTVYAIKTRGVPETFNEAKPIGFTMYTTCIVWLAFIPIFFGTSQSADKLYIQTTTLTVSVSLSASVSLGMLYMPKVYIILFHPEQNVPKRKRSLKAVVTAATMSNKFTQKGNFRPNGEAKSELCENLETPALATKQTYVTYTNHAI

[9] = target: Metabotropic glutamate receptor 6 (Rattus norvegicus) (UniProt P35349); assay: Negative allosteric modulation of rat mGlu6 receptor expressed in HEK cells harboring GIRK assessed as reduction in glutamate-induced thallium flux at 10 uM preincubated for 5 mins followed by glutamate addition measured after 2 mins by BTC-AM-dye based fluorescence assay; assay type: functional, cell-based
[10] = target: Metabotropic glutamate receptor 5 (Homo sapiens) (UniProt P41594); assay: Negative allosteric modulation of human mGlu5 receptor expressed in HEK293A cells assessed as reduction in glutamate-induced calcium mobilization at 10 uM by Fluo-4--AM dye based fluorescence assay; assay type: functional, cell-based
Metabotropic glutamate receptor 5 (Homo sapiens), sequence (P41594 21-1212 limits assumed): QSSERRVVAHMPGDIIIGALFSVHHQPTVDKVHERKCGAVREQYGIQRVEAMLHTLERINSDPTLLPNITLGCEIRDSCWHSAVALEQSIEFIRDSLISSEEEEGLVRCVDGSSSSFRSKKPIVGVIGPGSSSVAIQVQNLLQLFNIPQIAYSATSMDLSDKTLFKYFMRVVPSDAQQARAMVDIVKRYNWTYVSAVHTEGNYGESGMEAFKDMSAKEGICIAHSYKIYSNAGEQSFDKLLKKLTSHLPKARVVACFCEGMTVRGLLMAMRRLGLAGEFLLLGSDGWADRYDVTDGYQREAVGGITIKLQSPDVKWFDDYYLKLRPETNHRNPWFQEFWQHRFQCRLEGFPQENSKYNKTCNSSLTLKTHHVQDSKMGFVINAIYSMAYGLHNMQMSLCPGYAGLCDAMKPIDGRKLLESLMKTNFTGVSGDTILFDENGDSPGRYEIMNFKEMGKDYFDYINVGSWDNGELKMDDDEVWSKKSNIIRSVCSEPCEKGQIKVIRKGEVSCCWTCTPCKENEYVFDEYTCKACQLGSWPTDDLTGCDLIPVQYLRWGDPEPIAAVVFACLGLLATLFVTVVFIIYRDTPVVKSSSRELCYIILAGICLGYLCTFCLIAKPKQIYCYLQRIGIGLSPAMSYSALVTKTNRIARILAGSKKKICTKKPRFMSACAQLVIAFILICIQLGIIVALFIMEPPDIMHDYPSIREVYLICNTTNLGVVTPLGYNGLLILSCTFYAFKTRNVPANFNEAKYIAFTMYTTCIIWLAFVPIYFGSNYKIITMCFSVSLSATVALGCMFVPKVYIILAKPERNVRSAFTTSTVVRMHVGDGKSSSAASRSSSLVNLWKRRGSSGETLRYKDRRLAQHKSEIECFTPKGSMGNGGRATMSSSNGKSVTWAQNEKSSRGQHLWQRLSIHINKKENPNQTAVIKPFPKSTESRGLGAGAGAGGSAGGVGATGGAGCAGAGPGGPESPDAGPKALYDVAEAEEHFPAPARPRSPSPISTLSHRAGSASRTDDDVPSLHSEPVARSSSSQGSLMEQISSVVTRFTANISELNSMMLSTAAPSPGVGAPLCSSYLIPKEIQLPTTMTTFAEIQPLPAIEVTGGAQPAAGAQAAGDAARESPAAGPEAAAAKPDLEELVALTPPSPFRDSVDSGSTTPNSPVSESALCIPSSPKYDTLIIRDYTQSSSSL

[11] = target: Metabotropic glutamate receptor 8 (Rattus norvegicus) (UniProt P70579); assay: Negative allosteric modulation of rat mGlu8 receptor expressed in HEK cells harboring GIRK assessed as reduction in glutamate-induced thallium flux at 10 uM preincubated for 5 mins followed by glutamate addition measured after 2 mins by BTC-AM-dye based fluorescence assay; assay type: functional, cell-based
[12] = target: Metabotropic glutamate receptor 2 (Rattus norvegicus) (UniProt P31421); assay: Negative allosteric modulation of rat mGlu2 receptor expressed in HEK cells harboring GIRK assessed as reduction in glutamate-induced thallium flux at 10 uM preincubated for 5 mins followed by glutamate addition measured after 2 mins by BTC-AM-dye based fluorescence assay; assay type: functional, cell-based
[13] = target: Metabotropic glutamate receptor 1 (Rattus norvegicus) (UniProt P23385); assay: Negative allosteric modulation of rat mGlu1 receptor expressed in HEK293 cells assessed as reduction in glutamate-induced calcium mobilization at 10 uM preincubated for 2.3 mins followed by glutamate addition measured after 2.6 mins by Fluo-4--AM dye based fluorescence assay; assay type: functional, cell-based
[14] = target: Metabotropic glutamate receptor 3 (Rattus norvegicus) (UniProt P31422); assay: Negative allosteric modulation of rat mGlu3 receptor expressed in HEK cells harboring GIRK assessed as reduction in glutamate-induced thallium flux at 10 uM preincubated for 5 mins followed by glutamate addition measured after 2 mins by BTC-AM-dye based fluorescence assay; assay type: functional, cell-based
Rattus norvegicus [15] = assay: Mean residence time in rat assessed as 6-(hydroxy(pyridin-3-yl)methyl)-N-(4-methylthiazol-2-yl)quinoline-8-carboxamide formation at 1 mg/kg, iv; assay type: ADME, organism-based; settings: in vivo
In short: (§1)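 Rat intravenous PK: n = 2 male Sprague-Dawley rats, 1.0 mg/kg IV in 10% ethanol/90% PEG 400. Parent and the alcohol metabolite were measured in plasma. MRT = mean residence time.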

[16] = Volume of distribution at steady state in rat at 1 mg/kg, iv; assay type: ADME, organism-based; settings: in vivo, read-out: Vdss; in short: as §1
Rattus norvegicus [17] = assay: Volume of distribution at steady state in rat assessed as 6-(hydroxy(pyridin-3-yl)methyl)-N-(4-methylthiazol-2-yl)quinoline-8-carboxamide formation at 1 mg/kg, iv; assay type: ADME, organism-based; settings: in vivo; in short: as §1
[18] = Drug metabolism in rat whole blood assessed as 6-(hydroxy(pyridin-3-yl)methyl)-N-(4-methylthiazol-2-yl)quinoline-8-carboxamide formation at 37 degC incubated for 1 hr; assay type: ADME, tissue-based
Rattus norvegicus [19] = assay: Half life in rat assessed as 6-(hydroxy(pyridin-3-yl)methyl)-N-(4-methylthiazol-2-yl)quinoline-8-carboxamide formation at 1 mg/kg, iv; assay type: ADME, organism-based; settings: in vivo; in short: as §1
[20] = Half life in rat at 1 mg/kg, iv; assay type: ADME, organism-based; settings: in vivo; in short: as §1
[21] = Mean residence time in rat at 1 mg/kg, iv; assay type: ADME, organism-based; settings: in vivo; in short: as §1
[22] = Drug metabolism in rat whole blood treated with N-(4-methylthiazol-2-yl)-6-nicotinoylquinoline-8-carboxamide assessed as compound formation at 37 degC incubated for 1 hr; assay type: ADME, tissue-based

| Structure (SMILES) | IC50 [1] [nM] | %max [2] [%] | other results |
| --- | --- | --- | --- |
| O=C(c1cncnc1)c1cc(C(=O)Nc2ccc(F)cn2)c2ncccc2c1 | 842 | 2.7 | – |
| Cc1csc(NC(=O)c2cc(C(C)c3cncnc3)cc3cccnc23)n1 (centres undefined) | 589 | 1.4 | – |
| COC(c1cncnc1)c1cc(C(=O)Nc2nc(C)cs2)c2ncccc2c1 (centres undefined) | 1750 | 1.8 | – |
| N#Cc1ccc(NC(=O)c2cc(C(F)(F)c3cncnc3)cc3cccnc23)nc1 | > 30000 | – | – |
| CC(c1cncnc1)c1cc(C(=O)Nc2ccc(F)cn2)c2ncccc2c1 (centres undefined) | 1520 | 1.5 | – |
| N#Cc1ccnc(NC(=O)c2cc(C(F)(F)c3cncnc3)cc3cccnc23)c1 | > 30000 | – | – |
| O=C(Nc1ccc(F)cn1)c1cc(Oc2cncc(F)c2)cc2cccnc12 | 8 | – | – |
| Cc1csc(NC(=O)c2cc(C(F)c3cncnc3)cc3cccnc23)n1 (centres undefined) | 378 | 1.7 | metabolised at 1 h [3]: 55%; metabolised at 1 h [4]: 27% |
| O=C(Nc1ccc(F)cn1)c1cc(C(F)(F)c2cncnc2)cc2cccnc12 | 392 | 4.5 | – |
| O=C(c1cncnc1)c1cc(C(=O)Nc2cccc(F)n2)c2ncccc2c1 | > 10000 | 12.5 | – |
| O=C(Nc1ccc(F)cn1)c1cc(Oc2cncc(F)c2)cn2ncnc12 | – | – | fraction unbound at 4 h, 5 µM (in vitro [5]): 0.071; fraction unbound at 4 h, 5 µM (in vitro [6]): 0.066 |
| COc1cccc(NC(=O)c2cc(C(F)(F)c3cncnc3)cc3cccnc23)n1 | 1610 | 7.1 | – |
| Cc1csc(NC(=O)c2cc(C(F)(F)c3cncnc3)cc3cccnc23)n1 | – | – | inhibition [7]: inactive; inhibition [8]: inactive; inhibition [9]: inactive; inhibition [10]: Active; inhibition [11]: inactive; inhibition [12]: inactive; inhibition [13]: inactive; inhibition [14]: inactive |
| COc1ccnc(NC(=O)c2cc(C(F)(F)c3cncnc3)cc3cccnc23)c1 | > 30000 | – | – |
| CCc1cccc(NC(=O)c2cc(C(F)(F)c3cncnc3)cc3cccnc23)n1 | 3600 | 7.8 | – |
| COC(c1cncnc1)c1cc(C(=O)Nc2ccc(F)cn2)c2ncccc2c1 (centres undefined) | 3480 | 2.9 | – |
| O=C(Nc1nc(C2CC2)cs1)c1cc(C(F)(F)c2cncnc2)cc2cccnc12 | 558 | 3 | – |
| O=C(Nc1ccc(F)cn1)c1cc(C(F)c2cncnc2)cc2cccnc12 (centres undefined) | 217 | 1.5 | – |
| Cc1ccc(NC(=O)c2cc(C(F)(F)c3cncnc3)cc3cccnc23)nc1 | 676 | 3 | – |
| Cc1cccc(NC(=O)c2cc(C(F)(F)c3cncnc3)cc3cccnc23)n1 | 1100 | 2.7 | – |
| Cc1csc(NC(=O)c2cc(C(=O)c3cncnc3)cc3cccnc23)n1 | 172 | 1.3 | MRT (Rattus norvegicus [15]): 107 min; Vd [16]: 50 L/kg; Vdss (Rattus norvegicus [17]): 10 L/kg; Drug metabolism [18]: Metabolite_Detected; t1/2 (Rattus norvegicus [19]): 171 min; half-life [20]: 30 min; MRT [21]: 19 min |
| Cc1cccc(NC(=O)c2cc(C(=O)c3cncnc3)cc3cccnc23)n1 | 417 | 1.5 | – |
| Cc1csc(NC(=O)c2cc(C(O)c3cncnc3)cc3cccnc23)n1 (centres undefined) | > 10000 | – | Drug uptake [22]: Active |
| Cc1ccnc(NC(=O)c2cc(C(F)(F)c3cncnc3)cc3cccnc23)c1 | > 10000 | 44 | – |
